Experimental data as given in ChEMBL document CHEMBL1938298, “Synthesis and characterization of [¹²⁵I]2-iodo N-[(S)-{(S)-1-methylpiperidin-2-yl}(phenyl)methyl]3-trifluoromethyl-benzamide as novel imaging probe for glycine transporter 1” (Bioorg Med Chem, 2011).
Activity calls are given as the source filed them. The rule behind the calls is not given here.

Tests used:
Mus musculus [1] = assay: In vivo binding affinity to GlyT1 in ddY mouse brain striatum at 33.3 kBq, iv after 30 mins in presence of SSR504734 2 mg/kg, iv administered 15 mins prior to compound administration relative to control; assay type: functional, organism-based; set-up: dose 2 mg/kg; settings: tested as the 125I-labelled form
[2] = biological target: T1, Sodium- and chloride-dependent glycine transporter 1 (Rattus norvegicus) (UniProt P28572); assay: Binding affinity to GlyT1 in rat brain hippocampus at 0.03 to 0.04 nM preincubated for 20 mins in binding buffer before compound addition measured after 30 mins by autoradiography in presence of 0.01 mM GlyT1 inhibitor ALX5407 relative to control; assay type: tissue-based; settings: tested as the 125I-labelled form
T1 sequence (whole entry): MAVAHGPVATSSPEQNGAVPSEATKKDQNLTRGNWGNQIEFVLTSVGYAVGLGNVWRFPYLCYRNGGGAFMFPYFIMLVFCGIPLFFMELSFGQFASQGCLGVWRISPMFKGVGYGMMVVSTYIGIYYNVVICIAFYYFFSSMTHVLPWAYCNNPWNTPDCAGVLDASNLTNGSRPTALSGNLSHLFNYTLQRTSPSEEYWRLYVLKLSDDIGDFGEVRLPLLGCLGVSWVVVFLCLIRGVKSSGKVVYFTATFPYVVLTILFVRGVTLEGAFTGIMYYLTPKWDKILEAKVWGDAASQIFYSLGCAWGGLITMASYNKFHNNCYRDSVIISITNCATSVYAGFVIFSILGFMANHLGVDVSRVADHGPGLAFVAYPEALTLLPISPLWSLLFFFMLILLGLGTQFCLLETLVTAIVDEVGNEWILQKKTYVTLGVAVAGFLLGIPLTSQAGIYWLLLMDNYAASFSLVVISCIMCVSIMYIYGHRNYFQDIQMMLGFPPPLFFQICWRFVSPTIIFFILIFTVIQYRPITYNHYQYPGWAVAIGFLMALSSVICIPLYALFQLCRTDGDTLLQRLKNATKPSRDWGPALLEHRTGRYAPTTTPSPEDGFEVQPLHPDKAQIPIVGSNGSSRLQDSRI
Method in brief: (§1)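 Rat brain sagittal sections (20 µm) preincubated 20 min at 25 °C in Tris-HCl buffer pH 7.5 (NaCl, KCl, MgCl2, CaCl2), then 30 min at 25 °C with [125I] tracer (100 kBq, 0.03–0.04 nM) plus competitor (10 µM; glycine 1 or 10 mM). Cold washes, imaging plate 3 days, ROI PSL minus background per mm². % control from ≥triplicate slices, three rats.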

Mus musculus [3] = assay: In vivo binding affinity to GlyT1 in ddY mouse brain hippocampus at 33.3 kBq, iv after 30 mins in presence of N-Me-SSR504734 2 mg/kg, iv administered 15 mins prior to compound administration relative to control; assay type: functional, organism-based; set-up: dose 2 mg/kg; settings: tested as the 125I-labelled form
Method in brief: (§2)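 Blocking study in male ddY mice (6 weeks, 30–35 g). The blocker (2 mg/kg in 30% DMSO/saline) was injected i.v. 15 min before about 33.3 kBq [125I]tracer i.v.; mice were killed at 30 or 60 min. Brains were divided into cortex, corpus callosum, hippocampus, thalamus, midbrain, medulla and cerebellum, weighed and gamma-counted as % dose/g. Values are mean ± SD, n = 5–6, compared to control by Kruskal–Wallis with Dunn's post-test.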

[4] = biological target: T1, Sodium- and chloride-dependent glycine transporter 1 (Rattus norvegicus); assay: Binding affinity to GlyT1 in rat brain medullary region at 0.03 to 0.04 nM preincubated for 20 mins in binding buffer before compound addition measured after 30 mins by autoradiography in presence of 0.01 mM GlyT1 inhibitor HPCP relative to control; assay type: tissue-based; settings: tested as the 125I-labelled form; method in brief: as §1
[5] = biological target: T1, Sodium- and chloride-dependent glycine transporter 1 (Rattus norvegicus); assay: Binding affinity to GlyT1 in rat brain cerebellum at 0.03 to 0.04 nM preincubated for 20 mins in binding buffer before compound addition measured after 30 mins by autoradiography in presence of 10 mM GlyT1 substrate glycine relative to control; assay type: tissue-based; settings: tested as the 125I-labelled form; method in brief: as §1
[6] = biological target: T1, Sodium- and chloride-dependent glycine transporter 1 (Rattus norvegicus); assay: Binding affinity to GlyT1 in rat brain thalamus at 0.03 to 0.04 nM preincubated for 20 mins in binding buffer before compound addition measured after 30 mins by autoradiography in presence of 0.01 mM GlyT1 inhibitor ALX5407 relative to control; assay type: tissue-based; settings: tested as the 125I-labelled form
Mus musculus [7] = assay: In vivo binding affinity to GlyT1 in ddY mouse brain hippocampus at 33.3 kBq, iv after 30 mins in presence of nonradioactive compound 2 mg/kg, iv administered 15 mins prior to compound administration relative to control; assay type: functional, organism-based; set-up: dose 2 mg/kg; settings: tested as the 125I-labelled form; method in brief: as §2
[8] = biological target: T1, Sodium- and chloride-dependent glycine transporter 1 (Rattus norvegicus); assay: Binding affinity to GlyT1 in rat brain striatum at 0.03 to 0.04 nM preincubated for 20 mins in binding buffer before compound addition measured after 30 mins by autoradiography in presence of GlyT1 inhibitor N-Me-SSR504734 relative to control; assay type: tissue-based; settings: tested as the 125I-labelled form
[9] = biological target: T1, Sodium- and chloride-dependent glycine transporter 1 (Rattus norvegicus); assay: Binding affinity to GlyT1 in rat brain hippocampus at 0.03 to 0.04 nM preincubated for 20 mins in binding buffer before compound addition measured after 30 mins by autoradiography in presence of 0.01 mM GlyT1 inhibitor HPCP relative to control; assay type: tissue-based; settings: tested as the 125I-labelled form; method in brief: as §1
Intestine = assay: Drug uptake in ddY mouse intestine at 11.1 kBq, iv after 15 min by gamma counting; assay type: ADME, organism-based; settings: in vivo
Method in brief: (§3)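 Male ddY mice (6 weeks, 30–35 g) received about 11.1 kBq [125I]tracer in 0.1 mL i.v. via tail vein. Killed at set times, organs dissected and weighed, radioactivity gamma counted. Reported as % injected dose/g tissue, mean ± SD, n = 5–6.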

Kidney = assay: Drug uptake in ddY mouse kidney at 11.1 kBq, iv after 5 min by gamma counting; assay type: ADME, organism-based; settings: in vivo
Method in brief: (§4)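 Male ddY mice (6 weeks, 30–35 g) were given about 11.1 kBq of [125I]tracer in 0.1 mL i.v. via the tail vein. At each time point the animals were killed and organs dissected, weighed and gamma-counted. Uptake is expressed as % injected dose per gram of tissue, mean ± SD, n = 5–6.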

Lung [10] = assay: Drug uptake in ddY mouse lung at 11.1 kBq, iv after 60 min by gamma counting; assay type: ADME, organism-based; settings: in vivo, 1 h; method in brief: as §4
Spleen = assay: Drug uptake in ddY mouse spleen at 11.1 kBq, iv after 60 min by gamma counting; assay type: ADME, organism-based; settings: in vivo, 1 h; method in brief: as §4
Mus musculus [11] = assay: In vivo binding affinity to GlyT1 in ddY mouse brain midbrain at 33.3 kBq, iv after 60 mins in presence of nonradioactive compound 2 mg/kg, iv administered 15 mins prior to compound administration relative to control; assay type: functional
Lung [12] = assay: Drug uptake in ddY mouse lung at 11.1 kBq, iv after 30 min by gamma counting; assay type: ADME, organism-based; settings: in vivo, 0.5 h; method in brief: as §4
Nucleic Acid = assay: Ratio of drug level in brain to blood in ddY mouse at 11.1 kBq, iv after 60 min by gamma counting; assay type: ADME, organism-based; settings: 1 h
Mus musculus [13] = assay: In vivo binding affinity to GlyT1 in ddY mouse brain thalamus at 33.3 kBq, iv after 60 mins in presence of N-Me-SSR504734 2 mg/kg, iv administered 15 mins prior to compound administration relative to control; assay type: functional
Stomach = assay: Drug uptake in ddY mouse stomach at 11.1 kBq, iv after 5 min by gamma counting; assay type: ADME, organism-based; settings: in vivo; method in brief: as §4
Blood = assay: Drug uptake in ddY mouse blood at 11.1 kBq, iv after 180 min by gamma counting; assay type: ADME, organism-based; settings: in vivo, 3 h; method in brief: as §3

Activity [2] [%]	Activity [4] [%]	Activity [5] [%]	Activity [6] [%]	Activity [8] [%]	Activity [9] [%]	Drug uptake (Intestine) [% ID/g]	Drug uptake (Kidney) [% ID/g]	Drug uptake (Lung [10]) [% ID/g]	Drug uptake (Spleen) [% ID/g]	Drug uptake (Lung [12]) [% ID/g]	Ratio (Nucleic Acid)	Drug uptake (Stomach) [% ID/g]	Drug uptake (Blood) [% ID/g]	Compound	Activity (Mus musculus [1])	Activity (Mus musculus [3])	Activity (Mus musculus [7])	Activity (Mus musculus [11]) [%]	Activity (Mus musculus [13]) [%]
63.2	20.5	44.9	33.2	32.2	55.9									CN1CCCC[C@H]1[C@@H](NC(=O)c1cccc(C(F)(F)F)c1I)c1ccccc1	inactive	Active	Active		
						3.25	10.71	12.09	5.86	17.07	2.32	3.3	0.85	CN1CCCC[C@H]1[C@@H](NC(=O)c1cccc(C(F)(F)F)c1[125I])c1ccccc1				51	56
